Source: PubChem BioAssay (several laboratories)
Most compounds without a hit are left out; they make up all but 2.9% or so of the library.
Runt-CBFb FRET: Runt domain-CBFb interaction inhibition. Q01196+Q13951. Cerulean-Runt/Venus-CBFb FRET ratio 530/480, 1 h. inhibition, % at 20 µM. 220,000 compounds, 0.46% hits. AID 1496;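 active = inhibition over about 50% at 20 µM in the single-dose screen, limit read from the data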
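Assay system: Cerulean-Runt domain fusion protein, energy donor; Signal: fluorescence energy transfer, 422 nm excitation, 530/480 nm emission; Timing: 1 h compound exposure, room temperature; Control set: unlabeled CBFb; Medium: Tris buffer pH 7.5 with salts and BSA; Compound: single test concentration of 20 µM, 1% DMSO final; Probe or stimulus: Venus-CBFb 100 nM.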
RBBP9 inhibitor: blocks human serine hydrolase RBBP9. O75884. recombinant RBBP9, FP-Rh probe fluorescence polarization. inhibition, % at 7.94 µM. 220,000 compounds, 0.2% hits. AID 1515;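 active = inhibition above the campaign mean of all tested compounds plus 3 SD, cut at about 14% in these data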
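Assay system: recombinant human RBBP9; Reagent: Serine-hydrolase probe FP-Rh, 375 nM pre-mixing; Doses: 7.94 µM single dose, 0.794% DMSO; Incubation: 30 min then 45 min, 25 °C; Detection: fluorescence polarization (mP), excitation 525 nm, emission 598 nm; Evaluation: percent inhibition from mP, scaled between DMSO and no-protein wells.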
Runt-SMMHC FRET: Runt domain-CBFb-SMMHC interaction inhibition; Q01196+Q13951; Cerulean-Runt/Venus-CBFb-SMMHC FRET ratio 530/480, 1 h; inhibition, % at 20 µM; 220,000 compounds, 0.74% hits; AID 1434;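 active = mean inhibition across duplicate retests at 20 µM reaching about 50%, limit read from the data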;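 also: inhibitors lower the FRET ratio by blocking Runt binding to CBFb-SMMHC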
RanGTP-Impb inh: inhibitors of RanGTP-importin-beta interaction, primary screen, biochemical, FRET, CFP-Ran, YFP-importin-beta, homogeneous; cell-free CFP-Ran/YFP-importin-beta FRET ratio; inhibition, % (concentration not given with the values); 300,000 compounds, 1.1% hits;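 active = more than half of the replicate wells show a fall in the fluorescence ratio signal beyond about 16%, limit read from the data, passing the limit was not always enough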
Hck-Nef inh: human Hck-Nef kinase inhibition | P08631 | Recombinant Hck-YEEI plus Nef, Z-Lyte FRET kinase assay | inhibition, % at 20 µM | 220,000 compounds, 0.68% hits | AID 463187;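 active = Hck-Nef kinase inhibition above about 50%, limit read from the data; inactive = inhibition below that limit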
Target sequence (P08631 whole entry, looked up): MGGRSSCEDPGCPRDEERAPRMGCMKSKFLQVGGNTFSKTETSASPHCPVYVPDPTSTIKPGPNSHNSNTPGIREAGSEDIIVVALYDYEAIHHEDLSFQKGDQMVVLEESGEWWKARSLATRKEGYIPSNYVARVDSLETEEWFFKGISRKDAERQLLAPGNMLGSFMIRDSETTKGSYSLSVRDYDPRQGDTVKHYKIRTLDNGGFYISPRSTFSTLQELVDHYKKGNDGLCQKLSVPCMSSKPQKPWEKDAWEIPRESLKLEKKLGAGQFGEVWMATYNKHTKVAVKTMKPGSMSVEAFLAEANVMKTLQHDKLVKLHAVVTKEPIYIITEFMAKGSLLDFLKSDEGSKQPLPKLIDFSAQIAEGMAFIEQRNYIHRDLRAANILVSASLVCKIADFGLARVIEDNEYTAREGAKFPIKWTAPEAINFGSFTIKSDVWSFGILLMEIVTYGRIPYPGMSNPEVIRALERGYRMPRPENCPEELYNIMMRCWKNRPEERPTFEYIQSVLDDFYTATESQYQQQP
M18AAP inhibitor: PfM18AAP enzyme inhibition | AID 1822 | inhibition, % at 7.35 µM | 290,000 compounds, 1.2% hits | recombinant PfM18AAP, H-Glu-NHMec fluorogenic cleavage;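 active = inhibition above the campaign mean inhibition over all tested compounds plus 3 SD, cut at about 28% in these data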
YIC counter: counter-screen for RanGTP-importin-beta inhibitors: YIC FRET probe | shares compounds with RanGTP-Impb inh | Purified YIC probe, intramolecular FRET ratio YFP/CFP | IC50, µM | 1,000 compounds, 40% hits | AID 435026;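 active = fitted half-maximal inhibitory concentration no more than tenfold above the top dose tested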
Numbers stand for hits; 0 = inactive; ? = inconclusive; - = no result shown.

SMILES	Runt-CBFb FRET	RBBP9 inhibitor	Runt-SMMHC FRET	RanGTP-Impb inh	Hck-Nef inh	M18AAP inhibitor	YIC counter
O=C(NCC1CCCO1)c1ccccc1OCc1ccc(Cl)cc1 (stereo unspecified)	-	-	-	0	-	-	-
O=C(NNC(=S)NC(=O)c1ccccc1)c1ccc([N+](=O)[O-])cc1	-	-	-	0	-	0	-
Cc1cccc2cc(C#N)c(NCCNC(=S)NCCCN3CCOCC3)nc12	0	0	64	19	0	0	48
CNC(=O)c1c(C)[nH]c(=S)c(C#N)c1-c1ccco1	0	0	0	31	0	0	0
Cc1ccc(C(=O)NCc2ccco2)cc1S(=O)(=O)N1CCOCC1	-	0	0	25	0	0	0
CC(=O)Nc1ccc(NC(=O)C(=O)N/N=C/c2cccnc2)cc1	0	0	0	0	0	0	-
CCN1C(=O)/C(=C2/Sc3ccccc3N2CC)SC1=S	-	-	-	?	-	0	-
Cc1onc(-c2ccccc2)c1C(=O)Nc1cccc2nsnc12	0	0	0	22	0	0	37
CC(=O)Nc1ccc(NC(=O)C(C)OC(=O)CSCc2cccc(Cl)c2)cc1 (stereo unspecified)	-	-	-	0	-	-	-
Cc1cccc(NC(=O)CCCCC(=O)Nc2cccc(C)c2)c1	-	-	-	0	-	-	-
CC1(C)CC(=O)C/C(=N\NC(=O)Cc2ccccc2)C1	0	0	0	26	0	0	0
O=C(COC(=O)CCS(=O)(=O)c1ccccc1)NC(=O)c1ccc(OC(F)F)cc1	-	-	-	0	-	-	-
O=C(c1ccc(Br)cc1)c1cc2ccc(O)cc2oc1=O	-	-	-	33	-	0	20
N#CC1(N2CCN(C(=O)c3ccccc3)CC2)CCCCC1	-	-	-	0	-	0	-
COc1cc(C(=O)NCCCNc2nc3c(C)cc(C)cc3cc2C#N)cc(OC)c1OC	0	0	0	0	0	0	-
Cc1ccc(-c2nnn(CC(=O)N(c3ccccc3)C(C(=O)NCC3CCCO3)c3ccc(Cl)cc3)n2)cc1 (stereo unspecified)	0	0	0	21	0	0	0
Cc1ccc(-c2c(C#N)c(N)nc3c2CCCC3)s1	0	0	0	22	0	0	27
CCCN1CC(O)=C(C#N)C1=O	0	0	0	24	0	0	0
Cc1cccc(-n2c(C)cc(/C=C3\C(=N)N4N=C(CC(C)C)SC4=NC3=O)c2C)c1	0	0	0	26	0	0	0
NC(=O)N/N=C/c1ccccc1OC(=O)c1cc2ccccc2oc1=O	-	-	-	18.2	-	0	0
O=c1[nH]c(N/N=C/c2cc3c(cc2[N+](=O)[O-])OCO3)nc2ccccc12	0	0	0	0	0	0	-
O=C(CCc1ccccc1)NNC(=S)NCCc1ccccc1	-	-	-	0	-	0	-
Cc1ccc(-c2ccc(/C=C(\C#N)C(N)=S)n2C)cc1	0	0	0	31	0	0	0
CCN1C(=S)SC(=O)C1=C1C=C(C)OC(C)=C1	0	0	0	0	0	0	-
COc1ccc(C(=O)NCCNc2nc3c(C)cccc3cc2C#N)cc1	-	-	-	36	-	0	18
SMILES	Runt-CBFb FRET	RBBP9 inhibitor	Runt-SMMHC FRET	RanGTP-Impb inh	Hck-Nef inh	M18AAP inhibitor	YIC counter
CC(=O)c1ccc(N2CCN(C(=O)Cn3cnc(S(=O)(=O)N4CCCCC4)c3)CC2)cc1	-	-	-	0	-	0	-
CC1CCN(c2cc(=O)n(C3CCCCC3)c(=O)[nH]2)CC1	0	0	0	31	0	0	0
Cc1ccc(S(=O)(=O)Nc2cc3c(cc2C#N)OCO3)cc1C(N)=O	-	-	-	0	-	0	-
CCOc1ccc(C(=O)NCC(=O)NCC(c2ccc(OC)cc2)N2CCOCC2)cc1OCC (stereo unspecified)	-	-	-	0	-	-	-
O=C(NC1CC1)c1ccc2c(Cl)c3c(nc2c1)CCCC3	0	0	0	17	0	0	0
COc1cccc(/C=N/n2c(COc3ccccc3)n[nH]c2=S)c1	-	-	-	0	-	0	-
COc1cccc(-c2cc(C(F)(F)F)n3ncc(S(=O)(=O)c4ccccc4)c3n2)c1	0	0	0	35	0	0	43
CC(NC(=O)c1ccc(CS(C)(=O)=O)cc1)c1cccc2ccccc12 (stereo unspecified)	-	-	-	0	-	0	-
N#CC1=C(N)SC(N)=C(C#N)C1c1cccc(O)c1	0	0	0	22	0	0	0
